Results on 167 variants are retold here after the RNAGym collection of RNA variant scans (doi:10.1002/anie.201605470).

B1: Osa-1-4 twister ribozyme (parent)
chain: CCGCCUAACACUGCCAAUGCCGGUCCCAAGCCCGGAUAAAAGUGGAGGGGGCGG

This data set covers variants of B1. Put plainly: self-cleavage, relative activity (ratio to wild type); higher = more cleavage; co-transcriptional. A digest of the protocol: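 Values are relative activity: the fraction cleaved, normalised to wild type. A doped DNA template for a 54-nucleotide twister ribozyme from Oryza sativa had 97 % wild-type base and 1 % of each other base at the 48 positions downstream of the cleavage site. The RNA was transcribed in vitro for 2 h at 37 °C so that it could cleave itself co-transcriptionally, then sequenced deeply, with cleavage status scored from the presence or absence of upstream sequence in reads.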
On to A17G A28G, for which the self-cleavage came out at 0.42. In the case of A17G A28C, the self-cleavage worked out at 0.93. Consider A17G A28U, for which the self-cleavage amounted to 0.87. To A16U C27A belongs 0.2; to A16U C27G, 0.06. To A16U C27U belongs 0.17. For A16G U18C the value was 0.97. In the case of A16G U18A, the self-cleavage came to 0.92. Regarding A16G U18G, the self-cleavage amounted to 0.83.

On to A17C G19A, for which the self-cleavage was determined as 0.06. For A17C G19C the value was 0.04; for A17C G19U, 0.04. To A17C U24G belongs 0.02. For the variant A17C U24C, the self-cleavage amounted to 0.05. A17C U24A: the self-cleavage worked out at 0.03.

On to A17C A41C, for which the self-cleavage was found to be 0.68.

Regarding A17C A41G, the self-cleavage came to 0.68. Turning to A17C A41U, the self-cleavage amounted to 0.81. Take A16U C11A: the self-cleavage is 0.64. For the variant A16U C11U, the self-cleavage was 0.8. For A16U C11G the value was 0.55. A16U G35C: the self-cleavage came to 0.17. With A16U G35U, the self-cleavage turned out to be 0.82. For A16U G35A the value was 0.76; for A16U G42U, 0.73; for A16U G42A, 0.8.

In the case of A16U G42C, the self-cleavage came to 0.33. With A17C C25A, the self-cleavage worked out at 0.04. For A17C C25G the value was 0.03; for A17C C25U, 0.18. For A17G A40C the value was 0.09; for A17G A40U, 0.83. As to A17G A40G, the self-cleavage came to 0.89. For A16G G49A, the self-cleavage came to 0.27. For A16G G49C the value was 0.08.

With A16G G49U, the self-cleavage turned out to be 0.3. For A16U C26G the value was 0.11; for A16U C26A, 0.03; for A16U C26U, 0.9. To A17C G49C belongs 0.04. To A17C G49A belongs 0.05. Turning to A17C G49U, the self-cleavage was 0.05. In the case of A16U G51A, the self-cleavage turned out to be 0.64. As to A16U G51U, the self-cleavage amounted to 0.39.

Consider A16U G51C, for which the self-cleavage turned out to be 0.16.

Regarding A16U G45U, the self-cleavage was 0.1. To A16U G45C belongs 0.04. To A16U G45A belongs 0.36; to A17G A8U, 0.49; to A17G A8G, 0.63. Consider A17G A8C, for which the self-cleavage came to 0.12. For A16U A46U the value was 0.05; for A16U A46C, 0.07; for A16U A46G, 0.05. To A16U C25U belongs 0.84; to A16U C25G, 0.08. Take A16U C25A: the self-cleavage amounted to 0.11.

With A17C G23U, the self-cleavage was 0.04.

On to A17C G23A, for which the self-cleavage amounted to 0.07. Consider A17C G23C, for which the self-cleavage was found to be 0.03. To A16U G53U belongs 0.4; to A16U G53C, 0.1; to A16U G53A, 0.85.

On to A17C A39G, for which the self-cleavage came to 0.86. Consider A17C A39C, for which the self-cleavage was determined as 0.52.

For A17C A39U, the self-cleavage worked out at 0.73. For A16G G53C the value was 0.16. As to A16G G53U, the self-cleavage worked out at 0.71. For A16G G53A the value was 0.91; for A16G G54C, 0.99; for A16G G54A, 0.98.

Consider A16G G54U, for which the self-cleavage is 0.93. For A16U C9G the value was 0.91; for A16U C9U, 0.62. In the case of A16U C9A, the self-cleavage is 0.42.

A17C C32A: the self-cleavage was 0.06.

Consider A17C C32G, for which the self-cleavage is 0.08. To A17C C32U belongs 0.05; to A17C A38U, 0.66.

On to A17C A38G, for which the self-cleavage stood at 0.78. For A17C A38C, the self-cleavage is 0.71. For A16G U12G the value was 0.55; for A16G U12A, 0.97; for A16G U12C, 0.53.

For the variant A17G A39U, the self-cleavage amounted to 0.95. For A17G A39G the value was 0.94.

Turning to A17G A39C, the self-cleavage amounted to 0.91. In the case of A16U A29U, the self-cleavage is 0.11.

Consider A16U A29G, for which the self-cleavage was determined as 0.18. To A16U A29C belongs 0.04; to A16G G51U, 0.46; to A16G G51C, 0.22.

In the case of A16G G51A, the self-cleavage was 0.82. A17C C21U: the self-cleavage came to 0.69. To A17C C21G belongs 0.05; to A17C C21A, 0.15. A16U C14A: the self-cleavage came out at 0.05. To A16U C14U belongs 0.3; to A16U C14G, 0.11. Regarding A17C C14G, the self-cleavage was found to be 0.25. For A17C C14U the value was 0.64; for A17C C14A, 0.1. For A16U the value was 0.97.

As for A17C U18A, the self-cleavage was found to be 0.78. To A17C U18G belongs 0.79. Turning to A17C U18C, the self-cleavage came out at 0.57.

Take A16U C33A: the self-cleavage was found to be 0.11. For A16U C33G the value was 0.04. For A16U C33U the value was 0.71. Regarding A16G U24C, the self-cleavage worked out at 0.58. For A16G U24A the value was 0.48; for A16G U24G, 0.04. To A16U U18C belongs 0.87; to A16U U18G, 0.66. To A16U U18A belongs 0.89; to A17C C52G, 0.9. As to A17C C52A, the self-cleavage is 0.87. A17C C52U: the self-cleavage amounted to 0.78. For A17G A38U the value was 0.97; for A17G A38G, 0.99; for A17G A38C, 0.96. For A17G A46C the value was 0.1. Turning to A17C A29U, the self-cleavage amounted to 0.04. For A17C A29G the value was 0.05; for A17C A29C, 0.03. In the case of A16G G50C, the self-cleavage amounted to 0.95. As to A16G G50A, the self-cleavage amounted to 0.77.

For the variant A16G G50U, the self-cleavage was 1.02. Take A17C U37A: the self-cleavage turned out to be 0.41.

In the case of A17C U37G, the self-cleavage was determined as 0.81. For A17C U37C the value was 0.85; for A17C C15U, 0.77. For A17C C15G the value was 0.64; for A17C C15A, 0.7.

A17G A41G: the self-cleavage was determined as 0.94.

Consider A17G A41C, for which the self-cleavage was found to be 0.9. For A17G A41U the value was 0.94. Turning to A16U A17U, the self-cleavage is 1.01. To A16U A17G belongs 0.96; to A16U A17C, 0.94. With A17C G48C, the self-cleavage amounted to 0.03.

Turning to A17C G48A, the self-cleavage turned out to be 0.05.

Turning to A17C G48U, the self-cleavage stood at 0.03.

On to A17C G44C, for which the self-cleavage was found to be 0.72. To A17C G44U belongs 0.7; to A17C G44A, 0.81; to A16U C32U, 0.13. To A16U C32G belongs 0.11. For A16U C32A the value was 0.08; for A16U A40G, 0.38. As for A16U A40U, the self-cleavage is 0.55. For A16U A40C the value was 0.07. For A17C G30A the value was 0.04; for A17C G30C, 0.03. To A17C G30U belongs 0.03. Regarding A16U G19A, the self-cleavage turned out to be 0.89. For A16U G19U the value was 0.26; for A16U G19C, 0.09. Consider A17C G35U, for which the self-cleavage amounted to 0.6. On to A17C G35A, for which the self-cleavage was found to be 0.6.

In the case of A17C G35C, the self-cleavage is 0.45. Take A16U G49C: the self-cleavage is 0.06. For A16U G49A the value was 0.11; for A16U G49U, 0.11; for A17C G22A, 0.21. On to A17C G22C, for which the self-cleavage turned out to be 0.05.

Turning to A17C G22U, the self-cleavage was 0.06.
